Assay results gathered from unrelated publications.
Protocols differ between the studies behind these lines.
NTRK3: NT-3 growth factor receptor (NTRK3, Homo sapiens, UniProt Q16288)
PSMB6/PSMB5/PSMB7: PSMB6/PSMB5/PSMB7 (Homo sapiens, UniProt P28072+P28074+Q99436)

With `CC(=O)c1nn(CC(=O)N2C[C@H](F)C[C@H]2C(=O)Nc2cccc(Br)n2)c2ccc(-c3cnc(C)nc3)cc12` the inhibition was -1% (Dipeptidyl peptidase 4 (DPP4, Homo sapiens, UniProt P27487); enzyme activity, inhibitor; 10 µM).
With `CN1CCN(CC(=O)Nc2cccc(C(=O)Nc3ccc4[nH]ncc4c3)c2)CC1` the inhibition was 23% (NTRK3; enzyme activity, inhibitor, FRET; 1 µM).
The inhibition of `CCN(CC)CCNC(=O)c1c(C)[nH]c(/C=C2\C(=O)Nc3ccc(F)cc32)c1C` is reported as 11% (Dual specificity mitogen-activated protein kinase kinase 7 (MAP2K7, Homo sapiens, UniProt O14733); enzyme activity, inhibitor; 0.3 µM).
For `CC1=C(/C=C/C(C)=C/C=C/C(C)=C/CO)C(C)(C)CCC1`, the inhibition was 46% (Prothrombin (Rattus norvegicus, UniProt P18292); enzyme activity, inhibitor; 200 µg/mL).
The inhibition of `OCc1cc(C(O)CNCCCCCCOCCCCc2ccccc2)ccc1O` (centres unmarked) is reported as 15% (C-X-C chemokine receptor type 4 (CXCR4, Homo sapiens, UniProt P61073); calcium signal, antagonist; U87.CD4.CXCR4; 20 µM).
With `COC(=O)[C@@]12Oc3c(c(O)cc4c3[C@@H]3C=C[C@]5(C4)C(=C(O)c4c(O)cc(C)cc4[C@@H]5OC(C)=O)C3=O)C(O)=C1C(=O)C=C[C@@H]2O` the inhibition was 13% (PSMB6/PSMB5/PSMB7; enzyme activity in cells, inhibitor; MCF7; 20 µg/mL).
The inhibition of `CN(C)C1CCN(CC#Cc2nn(C3CCCC3)c3nc(NCc4ccccc4)ncc23)C1` (centres unmarked) is reported as -1% (Proto-oncogene tyrosine-protein kinase Src (SRC, Homo sapiens, UniProt P12931); enzyme activity, inhibitor, FRET; 0.1 µM).
For `O=C(Nc1ccc(C(F)(F)F)cc1)Nc1cccc(C(=O)Nc2ccc3[nH]ncc3c2)c1`, the inhibition was 13.5% (NTRK3; enzyme activity, inhibitor, FRET; 1 µM).
With `CCN1CCN(Cc2ccc(NC(=O)c3ccc(C)c(Oc4ccnc5[nH]ccc45)c3)cc2C(F)(F)F)CC1` the inhibition was -44.6% (Mitogen-activated protein kinase 3 (MAPK3, Homo sapiens, UniProt P27361); target engagement in cells, inhibitor, chemoproteomics; A-375; 0.5 µM).
With `COc1ccc(C(N)=O)cc1NC(=O)c1cccc(-c2cnc3[nH]c(=O)n(C)c3c2)c1` the inhibition was 0% (Poly [ADP-ribose] polymerase tankyrase-1 (TNKS, Homo sapiens, UniProt O95271); enzyme activity, inhibitor; 0.1 µM).
With `COC(=O)c1c(O)ccc(O)c1C(=O)c1c(O)cc2c(c1O)[C@@H]1C=C[C@]3(C2)C(=C(O)c2c(O)cc(C)cc2[C@@H]3OC(C)=O)C1=O` the inhibition was 55% (PSMB6/PSMB5/PSMB7; enzyme activity in cells, inhibitor; MCF7; 20 µg/mL).
